pIC50: −log10 of the molar value.
Tests used:
Rattus norvegicus [1] = species: Rattus norvegicus; experiment: Ability to displace [125I]glucagon was determined; assay type: functional
Method in brief: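 Rat liver plasma membranes (male Sprague-Dawley; 50 μg protein/0.5 mL) in Tris-HCl 25 mM pH 7.5 with 1% BSA, incubated with [125I]glucagon (100 000 cpm, 25 fmol) and unlabelled peptide at various concentrations for 10 min at 30 °C. Then iced, filtered and washed, and filter radioactivity counted. Nonspecific binding taken with 1 μM unlabelled glucagon. Triplicates, repeated two or three times. IC50 from displacement curves.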

Rattus norvegicus [2] = species: Rattus norvegicus; experiment: Compound tested for the inhibition of glucagon-mediated hyperglycemia in rats; assay type: functional; design: scale not given: the % may be the effect or the level left
Method in brief: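 Normal male Wistar rats under pentobarbital, femoral vein and artery catheterised. At time 0, glucagon 1 μg/kg and an excess of analogue were given together in the same 0.5 mL buffer bolus. Plasma glucose followed over 50 min as change from basal. Mean of 4-6 animals.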

Rattus norvegicus [3] = species: Rattus norvegicus; experiment: Binding affinity against glucagon receptor was determined in rat by using adenylate cyclase assay; assay type: functional
Rattus norvegicus [4] = experiment: Compound tested for the increase in blood glucose level in rats at a dose of 1 ug/kg in 10 min; assay type: functional, organism-based
Method in brief: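 Male Wistar rats (250-400 g), fed ad libitum, under pentobarbital (70 mg/kg) at 36-37 °C. Peptide given as a femoral-vein bolus in 0.5 mL NaCl 145 mM/Na2CO3 2 mM/0.25% BSA. Plasma glucose from femoral-artery samples at 0, 2, 5, 10, 20, 30, 40, 50 min, expressed as change from each rat's basal level. Buffer-only controls run. n = 4-6.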

Q: With `CSCC[C@H](NC(=O)[C@H](CC(C)C)NC(=O)[C@H](Cc1c[nH]c2ccccc12)NC(=O)[C@H](CCC(N)=O)NC(=O)[C@@H](NC(=O)[C@H](Cc1ccccc1)NC(=O)[C@H](CCC(=O)O)NC(=O)[C@H](CCC(N)=O)NC(=O)[C@H](C)NC(=O)[C@H](CCCCN)NC(=O)[C@H](CCCCN)NC(=O)[C@H](CO)NC(=O)[C@H](CC(=O)O)NC(=O)[C@H](CC(C)C)NC(=O)[C@H](Cc1ccc(O)cc1)NC(=O)[C@H](CCCNC(=N)N)NC(=O)[C@H](CO)NC(=O)[C@H](Cc1cc(I)c(O)c(I)c1)NC(=O)[C@H](CC(=O)O)NC(=O)[C@H](CO)NC(=O)[C@@H](NC(=O)[C@H](Cc1ccccc1)NC(=O)[C@H](Cc1ccc(O)cc1)NC(=O)[C@@H](Cc1ccccc1)NC(=O)[C@H](CCC(N)=O)NC(=O)[C@H](CO)NC(=O)[C@@H](N)Cc1c[nH]cn1)[C@@H](C)O)C(C)C)C(=O)N[C@@H](CC(N)=O)C(=O)N[C@H](C(=O)O)[C@@H](C)O` [listing 1 of 2 here] as the compound, how does the pIC50 (Rattus norvegicus [1]) read?
A: The pIC50 was 7.89.

Q: `CSCC[C@H](NC(=O)[C@H](CC(C)C)NC(=O)[C@H](Cc1c[nH]c2ccccc12)NC(=O)[C@H](CCC(N)=O)NC(=O)[C@@H](NC(=O)[C@H](Cc1ccccc1)NC(=O)[C@H](CCC(=O)O)NC(=O)[C@H](CCC(N)=O)NC(=O)[C@H](C)NC(=O)[C@H](CCCCN)NC(=O)[C@H](CCCCN)NC(=O)[C@H](CO)NC(=O)[C@H](CC(=O)O)NC(=O)[C@H](CC(C)C)NC(=O)[C@H](Cc1ccc(O)cc1)NC(=O)[C@H](CCCNC(=N)N)NC(=O)[C@H](CO)NC(=O)[C@H](Cc1cc(I)c(O)c(I)c1)NC(=O)[C@H](CC(=O)O)NC(=O)[C@H](CO)NC(=O)[C@@H](NC(=O)[C@H](Cc1ccccc1)NC(=O)[C@H](Cc1ccc(O)cc1)NC(=O)[C@@H](Cc1ccccc1)NC(=O)[C@H](CCC(N)=O)NC(=O)[C@H](CO)NC(=O)[C@@H](N)Cc1c[nH]cn1)[C@@H](C)O)C(C)C)C(=O)N[C@@H](CC(N)=O)C(=O)N[C@H](C(=O)O)[C@@H](C)O` [listing 2 of 2 here] was tested. Which Activity (Rattus norvegicus [2]) did it give?
A: The Activity was 50%.

Q: GLUCAGON [listing 1 of 2 here] was tested. Which pIC50 (Rattus norvegicus [1]) did it give?
A: Its pIC50 is 8.17.

Q: Which ED50 (Rattus norvegicus [3]) does the source give for GLUCAGON [listing 2 of 2 here] here?
A: The ED50 was 9.6 nM.

Q: And the Activity (Rattus norvegicus [4])?
A: Its Activity is 95.1 mg/dL.

Reference: ChEMBL document CHEMBL1123808, “Synthesis of two glucagon antagonists: receptor binding, adenylate cyclase, and effects on blood plasma glucose levels” (J Med Chem, 1987)
